Experimental data collected from several papers.
Each line is one published result; the experiments were not run side by side.
Route: intravenous

SMILES	host	medium	dose	setting	measurement	value
[2H]C([2H])(c1cc(F)c(F)cc1F)n1c(=O)n(Cc2ncn(C)n2)c(=O)[nH]/c1=N\c1cc2cn(C)nc2cc1Cl	male Sprague-Dawley rat	plasma	5 mg/kg		clearance	1.11 mL/min/kg
CN(C)C(=O)Oc1cc(OC(=O)N(C)C)cc(-c2cc3ccc(O)cc3o2)c1	male rat	plasma	5 mg/kg		clearance	140 mL/min/kg
CCCCCCCC(=O)N[C@@H](CCCCN)C(=O)N[C@@H](CCCCN)C(=O)N[C@@H](C)C(=O)N[C@@H](CC(C)C)C(=O)N[C@@H](CCCCN)C(=O)N[C@@H](CC(C)C)C(=O)N[C@@H](C)C(=O)N[C@@H](CCCCN)C(=O)N[C@@H](CCCCN)C(=O)N1CCC[C@H]1C(=O)N[C@@H](CC(C)C)C(=O)N[C@@H](CCCCN)C(=O)N[C@@H](CC(C)C)C(=O)N[C@@H](CC(C)C)C(=O)N[C@@H](CCCCN)C(N)=O	male Sprague-Dawley rat	blood	3 mg/kg	infusion	clearance	192 mL/min/kg
O=C1c2cc(COc3ccccc3)nn2CCC1c1ccc(F)cc1 (stereo not drawn)	male Sprague-Dawley rat	plasma	0.2 mg/kg		clearance	120 mL/min/kg
N=c1c2c(-c3ccccc3)c(-c3ccccc3)n(Cc3ccccc3)c2ncn1[C@H]1CC[C@H](O)CC1	male Sprague-Dawley rat	plasma	2 mg/kg	single dose	clearance	19.6 mL/min/kg
Cc1cc(C)nc(Nc2ncc(C(=O)NCCc3c(C)[nH]c4ccccc34)cn2)c1	Sprague-Dawley rat	plasma			clearance	81 mL/min/kg
CCCC[C@@H]1NC(=O)[C@H](Cc2ccc(O)cc2)NC(=O)[C@@H]2CCCN2C(=O)[C@H](CC(=O)O)NC(=O)[C@H](C)NC(=O)[C@H](Cc2ccccc2)NC(=O)[C@@H]2CSCCC(=O)N3CN(CN(C3)C(=O)CCSC[C@@H](C(=O)N[C@@H](CNC(=O)CCc3cn(CCOCCOCCOCCN(CCOCCOCCOCCC(=O)N[C@H]4CSCCC(=O)N5CN6CN(C5)C(=O)CCSC[C@H](NC(=O)[C@@H](CC(=O)O)NC(=O)[C@H](Cc5cccc7ccccc57)NC(=O)[C@@H]5CCCN5C4=O)C(=O)N[C@@H](CCSC)C(=O)N[C@@H](CCCCNC(=N)N)C(=O)N[C@@H](CC(=O)O)C(=O)N[C@@H](Cc4c[nH]c5ccccc45)C(=O)N[C@@H](CO)C(=O)N[C@@H]([C@@H](C)O)C(=O)N4CCC[C@H]4C(=O)N4C[C@H](O)C[C@H]4C(=O)N[C@@H](Cc4c[nH]c5ccccc45)C(=O)N[C@H](C(N)=O)CSCCC6=O)CCOCCOCCOCCn4cc(CCC(=O)NC[C@H](NC(=O)[C@@H]5CSCCC(=O)N6CN7CN(C6)C(=O)CCSC[C@H](NC(=O)[C@H](Cc6ccc(O)cc6)NC(=O)[C@@H]6CCCN6C(=O)[C@@H](C)NC(=O)[C@H](CCC(=O)O)NC(=O)[C@@H]6CCCN6C(=O)[C@H](CC(C)(C)C)NC(=O)[C@@H](NC(C)=O)CSCCC7=O)C(=O)N[C@@H](Cc6ccccc6)C(=O)N[C@@H](C)C(=O)N[C@@H](CC(=O)O)C(=O)N6CCC[C@H]6C(=O)N[C@@H](Cc6ccc(O)cc6)C(=O)N[C@@H](CCCC)C(=O)N5)C(N)=O)nn4)nn3)C(N)=O)NC1=O)C(=O)CCSC[C@H](NC(C)=O)C(=O)N[C@@H](CC(C)(C)C)C(=O)N1CCC[C@H]1C(=O)N[C@@H](CCC(=O)O)C(=O)N[C@H](C)C(=O)N1CCC[C@H]1C(=O)N[C@@H](Cc1ccc(O)cc1)C(=O)N2	rat	plasma	2 mg/kg		clearance	8.7 mL/min/kg
O=C(O)CCCO	male Sprague-Dawley rat	urine	600 mg/kg		renal clearance	1.89 mL/min/kg
CCCC[C@@H]1NC(=O)[C@H](Cc2ccc(O)cc2)NC(=O)[C@@H]2CCCN2C(=O)[C@H](CC(=O)O)NC(=O)[C@H](C)NC(=O)[C@H](Cc2ccccc2)NC(=O)[C@@H]2CSCCC(=O)N3CN(CN(C3)C(=O)CCSC[C@H](NC(C)=O)C(=O)N[C@@H](CC(C)(C)C)C(=O)N[C@@H](CCC(=O)O)C(=O)N[C@@H](CCC(=O)O)C(=O)N[C@H](CCCCNC(=O)CCc3cn(CCOCCOCCOCCN(CCOCCOCCOCCC(=O)N[C@H]4CSCCC(=O)N5CN6CN(C5)C(=O)CCSC[C@H](NC(=O)[C@@H](CC(=O)O)NC(=O)[C@H](Cc5cccc7ccccc57)NC(=O)[C@@H]5CCCN5C4=O)C(=O)N[C@@H](CCSC)C(=O)N[C@@H](CCCCNC(=N)N)C(=O)N[C@@H](CC(=O)O)C(=O)N[C@@H](Cc4c[nH]c5ccccc45)C(=O)N[C@@H](CO)C(=O)N[C@@H]([C@@H](C)O)C(=O)N4CCC[C@H]4C(=O)N4C[C@H](O)C[C@H]4C(=O)N[C@@H](Cc4c[nH]c5ccccc45)C(=O)N[C@H](C(N)=O)CSCCC6=O)CCOCCOCCOCCn4cc(CCC(=O)NCCCC[C@H]5NC(=O)[C@H](CCC(=O)O)NC(=O)[C@H](CCC(=O)O)NC(=O)[C@H](CC(C)(C)C)NC(=O)[C@@H](NC(C)=O)CSCCC(=O)N6CN7CN(C6)C(=O)CCSC[C@H](NC(=O)[C@H](Cc6ccc(O)cc6)NC(=O)[C@@H]6CCCN6C5=O)C(=O)N[C@@H](Cc5ccccc5)C(=O)N[C@@H](C)C(=O)N[C@@H](CC(=O)O)C(=O)N5CCC[C@H]5C(=O)N[C@@H](Cc5ccc(O)cc5)C(=O)N[C@@H](CCCC)C(=O)N[C@H](C(N)=O)CSCCC7=O)nn4)nn3)C(=O)N3CCC[C@H]3C(=O)N[C@@H](Cc3ccc(O)cc3)C(=O)N2)C(=O)CCSC[C@@H](C(N)=O)NC1=O	rat	plasma	2 mg/kg		clearance	11 mL/min/kg
C[C@H](C(=O)N[C@H]1COc2ccccc2[C@@H]1S(C)(=O)=O)c1ccc(F)cc1	male Sprague-Dawley rat	plasma	0.5 mg/kg		clearance	10 mL/min/kg
CCCC[C@@H]1NC(=O)[C@H](Cc2ccc(O)cc2)NC(=O)[C@@H]2CCCN2C(=O)[C@H](CC(=O)O)NC(=O)[C@H](C)NC(=O)[C@H](Cc2ccccc2)NC(=O)[C@@H]2CSCCC(=O)N3CN(CN(C3)C(=O)CCSC[C@@H](C(=O)N[C@@H](C)C(N)=O)NC1=O)C(=O)CCSC[C@H](NC(=O)[C@H](C)NC(C)=O)C(=O)N[C@@H]([C@@H](C)CC)C(=O)N[C@@H](CCC(=O)O)C(=O)N[C@@H](CCC(=O)O)C(=O)N[C@H](CCCCNC(=O)CCc1cn(CCOCCOCCOCCN(CCOCCOCCOCCC(=O)N[C@H]3CSCCC(=O)N4CN5CN(C4)C(=O)CCSC[C@H](NC(=O)[C@@H](CC(=O)O)NC(=O)[C@H](Cc4cccc6ccccc46)NC(=O)[C@@H]4CCCN4C3=O)C(=O)N[C@@H](CCSC)C(=O)N[C@@H](CCCCNC(=N)N)C(=O)N[C@@H](CC(=O)O)C(=O)N[C@@H](Cc3c[nH]c4ccccc34)C(=O)N[C@@H](CO)C(=O)N[C@@H]([C@@H](C)O)C(=O)N3CCC[C@H]3C(=O)N3C[C@H](O)C[C@H]3C(=O)N[C@@H](Cc3c[nH]c4ccccc34)C(=O)N[C@H](C(N)=O)CSCCC5=O)CCOCCOCCOCCn3cc(CCC(=O)NCCCC[C@H]4NC(=O)[C@H](CCC(=O)O)NC(=O)[C@H](CCC(=O)O)NC(=O)[C@H]([C@@H](C)CC)NC(=O)[C@@H](NC(=O)[C@H](C)NC(C)=O)CSCCC(=O)N5CN6CN(C5)C(=O)CCSC[C@H](NC(=O)[C@H](Cc5ccc(O)cc5)NC(=O)[C@H](CCC(N)=O)NC4=O)C(=O)N[C@@H](Cc4ccccc4)C(=O)N[C@@H](C)C(=O)N[C@@H](CC(=O)O)C(=O)N4CCC[C@H]4C(=O)N[C@@H](Cc4ccc(O)cc4)C(=O)N[C@@H](CCCC)C(=O)N[C@H](C(=O)N[C@@H](C)C(N)=O)CSCCC6=O)nn3)nn1)C(=O)N[C@@H](CCC(N)=O)C(=O)N[C@@H](Cc1ccc(O)cc1)C(=O)N2	rat	plasma	2 mg/kg		clearance	9.8 mL/min/kg
Cn1cnc(Cn2c(=O)[nH]/c(=N\c3cc4cn(C)nc4cc3Cl)n(Cc3cc(F)c(F)cc3F)c2=O)n1	male Sprague-Dawley rat	plasma	5 mg/kg		clearance	1.03 mL/min/kg
